Measurements reported in ChEMBL document CHEMBL4834416, “The Discovery of Novel ACA Derivatives as Specific TRPM2 Inhibitors that Reduce Ischemic Injury Both In Vitro and In Vivo” (J Med Chem, 2021).
Active and inactive are the calls of the source. The rule behind the calls is not given here.

Legend:
[1] = biological target: T1, Transient receptor potential cation channel subfamily M member 2 (Homo sapiens, UniProt O94759); experiment: Inhibition of human TRPM2 expressed in HEK293T cells assessed as blocked of ADPR-activated current by whole cell patch clamp electrophysiology; type: cell-based
T1 sequence (O94759 whole entry): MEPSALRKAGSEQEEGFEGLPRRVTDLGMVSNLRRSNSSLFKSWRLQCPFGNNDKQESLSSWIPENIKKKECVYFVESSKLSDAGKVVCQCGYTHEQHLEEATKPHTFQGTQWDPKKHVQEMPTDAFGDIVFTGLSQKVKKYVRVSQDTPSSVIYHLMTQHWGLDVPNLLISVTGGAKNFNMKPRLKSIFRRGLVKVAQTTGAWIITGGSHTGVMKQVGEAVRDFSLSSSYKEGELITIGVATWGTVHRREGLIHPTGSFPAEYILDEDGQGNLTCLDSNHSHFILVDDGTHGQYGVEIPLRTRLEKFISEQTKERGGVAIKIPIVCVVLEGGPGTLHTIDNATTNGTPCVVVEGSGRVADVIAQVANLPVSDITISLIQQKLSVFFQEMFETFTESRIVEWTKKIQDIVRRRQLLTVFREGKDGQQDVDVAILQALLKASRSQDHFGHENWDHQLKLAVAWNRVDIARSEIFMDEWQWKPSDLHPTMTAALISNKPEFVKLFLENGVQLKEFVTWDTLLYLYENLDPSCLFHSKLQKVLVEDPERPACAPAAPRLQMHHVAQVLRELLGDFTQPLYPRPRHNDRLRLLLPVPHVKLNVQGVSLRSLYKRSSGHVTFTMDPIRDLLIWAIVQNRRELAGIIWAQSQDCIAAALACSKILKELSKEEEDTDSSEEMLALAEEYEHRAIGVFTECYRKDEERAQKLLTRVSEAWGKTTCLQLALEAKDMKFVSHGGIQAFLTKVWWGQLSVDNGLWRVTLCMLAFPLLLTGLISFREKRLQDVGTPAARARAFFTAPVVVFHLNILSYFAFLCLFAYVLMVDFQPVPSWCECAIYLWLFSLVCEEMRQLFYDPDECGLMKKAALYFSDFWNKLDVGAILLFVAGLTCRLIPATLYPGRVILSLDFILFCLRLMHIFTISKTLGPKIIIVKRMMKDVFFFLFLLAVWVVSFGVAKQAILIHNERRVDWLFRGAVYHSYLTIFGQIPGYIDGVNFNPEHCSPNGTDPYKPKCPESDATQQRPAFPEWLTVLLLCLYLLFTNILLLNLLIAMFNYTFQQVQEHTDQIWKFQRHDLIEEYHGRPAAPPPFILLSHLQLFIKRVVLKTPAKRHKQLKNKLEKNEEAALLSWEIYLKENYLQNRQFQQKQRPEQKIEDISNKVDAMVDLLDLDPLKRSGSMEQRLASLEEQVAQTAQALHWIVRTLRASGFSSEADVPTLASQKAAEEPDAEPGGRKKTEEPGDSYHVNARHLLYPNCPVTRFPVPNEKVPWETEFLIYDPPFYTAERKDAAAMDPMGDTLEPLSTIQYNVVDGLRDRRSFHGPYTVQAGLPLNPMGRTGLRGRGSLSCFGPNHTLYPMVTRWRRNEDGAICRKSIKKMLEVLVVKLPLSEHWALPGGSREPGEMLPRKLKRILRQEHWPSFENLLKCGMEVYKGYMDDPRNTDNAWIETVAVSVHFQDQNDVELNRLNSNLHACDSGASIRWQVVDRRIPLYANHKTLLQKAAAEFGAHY

SH-SY5Y [2] = experiment: Cytotoxicity against human SH-SY5Y cells assessed as toxicity at 30 uM incubated for 24 hrs by CCK-8 assay; type: cell-based
How it was run: (§1)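 SH-SY5Y cells were seeded at 2 × 10⁴ per well and grown 12 h at 37 °C. They were then treated with compound (1–30 μM) under normoxic, normal-glucose conditions for 24 h. CCK-8 (10%) was added for 2 h at 37 °C and OD450 read. Viability was taken relative to untreated control after blank subtraction, with three replicate wells.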

[3] = biological target: T1, Transient receptor potential cation channel subfamily M member 2; experiment: Inhibition of human TRPM2 expressed in HEK293T cells assessed as suppression of H2O2-induced calcium flux at 1 uM measured after 30 mins by Fluo-3/AM assay; type: cell-based
[4] = biological target: T1, Transient receptor potential cation channel subfamily M member 2; experiment: Inhibition of human TRPM2 expressed in HEK293T cells assessed as suppression of H2O2-induced calcium flux at 0.3 uM measured after 30 mins by Fluo-3/AM assay; type: cell-based
[5] = biological target: T2, Transient receptor potential cation channel subfamily M member 8 (Homo sapiens, UniProt Q7Z2W7); experiment: Inhibition of human TRPM8 expressed in HEK293T cells assessed as blocked of menthol-activated current at 10 uM by whole cell patch clamp electrophysiology relative to control; type: cell-based
How it was run: (§2)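 Whole-cell patch clamp was run at room temperature on HEK293T cells transiently cotransfected with human TRPM8 plus GFP, 24–48 h before recording. ECS was 145 NaCl, 5.6 KCl, 2 MgCl₂, 1.2 CaCl₂, 10 HEPES, pH 7.2. Current was activated with 1 mM menthol, and compound was perfused at least 60 s after it stabilized. Inhibition was calculated relative to stable agonist current minus residual current; n = 3–6.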
Target sequence in this assay (Q7Z2W7 whole entry, looked up, the tested form may be a part): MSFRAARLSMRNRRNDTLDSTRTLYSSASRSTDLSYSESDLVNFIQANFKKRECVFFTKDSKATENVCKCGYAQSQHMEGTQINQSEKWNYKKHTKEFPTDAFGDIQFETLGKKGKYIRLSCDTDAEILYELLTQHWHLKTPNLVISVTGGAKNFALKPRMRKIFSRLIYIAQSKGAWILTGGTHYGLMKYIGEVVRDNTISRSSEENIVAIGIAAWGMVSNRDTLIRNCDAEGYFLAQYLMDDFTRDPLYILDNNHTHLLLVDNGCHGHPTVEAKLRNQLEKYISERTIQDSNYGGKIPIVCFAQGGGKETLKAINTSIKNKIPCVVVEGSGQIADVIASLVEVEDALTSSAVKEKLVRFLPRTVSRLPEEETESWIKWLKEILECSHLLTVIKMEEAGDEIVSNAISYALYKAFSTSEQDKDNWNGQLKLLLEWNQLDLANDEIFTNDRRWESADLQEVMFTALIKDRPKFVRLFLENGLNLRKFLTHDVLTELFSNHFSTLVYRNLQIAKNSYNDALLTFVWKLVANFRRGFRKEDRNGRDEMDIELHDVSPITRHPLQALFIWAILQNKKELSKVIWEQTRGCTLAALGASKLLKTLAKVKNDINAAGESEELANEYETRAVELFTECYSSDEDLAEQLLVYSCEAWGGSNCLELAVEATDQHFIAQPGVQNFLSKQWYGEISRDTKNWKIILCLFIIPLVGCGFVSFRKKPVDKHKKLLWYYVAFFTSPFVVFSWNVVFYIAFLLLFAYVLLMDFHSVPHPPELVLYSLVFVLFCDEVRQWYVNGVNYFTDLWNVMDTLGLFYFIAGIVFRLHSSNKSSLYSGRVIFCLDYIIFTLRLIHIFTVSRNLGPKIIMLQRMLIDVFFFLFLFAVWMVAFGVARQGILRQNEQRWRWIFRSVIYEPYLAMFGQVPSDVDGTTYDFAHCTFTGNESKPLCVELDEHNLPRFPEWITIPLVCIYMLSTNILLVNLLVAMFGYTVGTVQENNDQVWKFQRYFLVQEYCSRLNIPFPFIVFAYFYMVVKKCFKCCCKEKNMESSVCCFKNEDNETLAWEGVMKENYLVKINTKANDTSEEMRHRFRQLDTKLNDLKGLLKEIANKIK

Phospholipase A2 [6] = biological target: T3, Phospholipase A2 (Homo sapiens, UniProt P04054); experiment: Inhibition of PLA2 (unknown origin) using soybean phosphatidylcholine as substrate at 10 uM preincubated for 30 mins followed incubated for 60 mins after substrate addition by microplate reader relative to control
How it was run: (§3)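 PLA2 (4 μg/L in PBS) was preincubated 30 min at 37 °C with inhibitor in 125 mM Tris. Substrate was then added for 60 min: soybean phosphatidylcholine with Tris, CaCl₂, sodium deoxycholate and 0.5% Triton X-100. Liberated free fatty acids were quantified colorimetrically at OD550. Results are % inhibition versus enzyme without inhibitor, n = 3.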
Target sequence in this assay (P04054 23-148 limits assumed): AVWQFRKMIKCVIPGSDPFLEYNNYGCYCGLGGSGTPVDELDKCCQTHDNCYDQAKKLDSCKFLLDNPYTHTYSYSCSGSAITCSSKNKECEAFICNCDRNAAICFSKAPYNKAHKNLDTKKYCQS

SH-SY5Y [7] = experiment: Neuroprotective activity against oxygen glucose deprivation/reperfusion-induced cell death in human SH-SY5Y cells assessed as cell viability at 3 uM […] by CCK8 assay relative to control; type: functional
SH-SY5Y [8] = experiment: Cytotoxicity against human SH-SY5Y cells assessed as cell viability under normoxic/normal sugar condition at 10 to 30 uM by CCK-8 assay; type: cell-based; details: dose 10-30 µM; how it was run: as §1
[9] = biological target: T2, Transient receptor potential cation channel subfamily M member 8; experiment: Inhibition of human TRPM8 expressed in HEK293T cells assessed as blocked of menthol-activated current at 3 uM by whole cell patch clamp electrophysiology relative to control; type: cell-based; how it was run: as §2
Target sequence in this assay (Q7Z2W7 whole entry, looked up, the tested form may be a part): as the sequence (Q7Z2W7 whole entry, looked up, the tested form may be a part) above

Phospholipase A2 [10] = biological target: T3, Phospholipase A2; experiment: Inhibition of PLA2 (unknown origin) using soybean phosphatidylcholine as substrate preincubated for 30 mins followed incubated for 60 mins after substrate addition by microplate reader relative to control; how it was run: as §3
Target sequence in this assay (P04054 whole entry): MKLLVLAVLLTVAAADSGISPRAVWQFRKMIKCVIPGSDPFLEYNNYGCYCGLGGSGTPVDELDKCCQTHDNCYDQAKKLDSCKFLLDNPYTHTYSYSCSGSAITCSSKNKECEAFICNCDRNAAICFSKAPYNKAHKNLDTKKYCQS

Phospholipase A2 [11] = biological target: T3, Phospholipase A2; experiment: Inhibition of PLA2 (unknown origin) using soybean phosphatidylcholine as substrate at 3 uM preincubated for 30 mins followed incubated for 60 mins after substrate addition by microplate reader relative to control; how it was run: as §3
Target sequence in this assay (P04054 23-148 limits assumed): as the sequence (P04054 23-148 limits assumed) above

Mus musculus [12] = experiment: Neuroprotective activity in mouse model of transient middle cerebral artery occlusion-induced cerebral ischemia-reperfusion injury assessed as reduction in infarct volume at 3 mg/kg, iv treated for 3 hrs after onset of reperfusion by TTC staining based assay (reference value: 57.6 +/- 4.9%); type: functional; design: scale not given: the % may be the effect or the level left
Mus musculus [13] = experiment: Neuroprotective activity in mouse model of transient middle cerebral artery occlusion-induced cerebral ischemia-reperfusion injury assessed as reduction in infarct volume at 1 mg/kg, iv treated for 3 hrs after onset of reperfusion by TTC staining based assay (reference value: 52 +/- 1.7%); type: functional; design: scale not given: the % may be the effect or the level left
Mus musculus [14] = experiment: Neuroprotective activity in mouse model of transient middle cerebral artery occlusion-induced cerebral ischemia-reperfusion injury assessed as reduction in infarct volume at 0.3 mg/kg, iv treated for 3 hrs after onset of reperfusion by TTC staining based assay (reference value: 52 +/- 1.7%); type: functional; design: scale not given: the % may be the effect or the level left
Mus musculus [15] = experiment: Neuroprotective activity in mouse model of transient middle cerebral artery occlusion-induced cerebral ischemia-reperfusion injury assessed as reduction neurological score at 3 mg/kg, iv treated for 3 hrs after onset of reperfusion by TTC staining based assay (reference value: 2.4 +/- 0.5); type: functional
Mus musculus [16] = experiment: Neuroprotective activity in mouse model of transient middle cerebral artery occlusion-induced cerebral ischemia-reperfusion injury assessed as reduction neurological score at 1 mg/kg, iv treated for 3 hrs after onset of reperfusion by TTC staining based assay relative to control; type: functional, organism-based
Mus musculus [17] = experiment: Neuroprotective activity in mouse model of transient middle cerebral artery occlusion-induced cerebral ischemia-reperfusion injury assessed as reduction neurological score at 0.3 mg/kg, iv treated for 3 hrs after onset of reperfusion by TTC staining based assay relative to control; type: functional, organism-based
[18] = biological target: T2, Transient receptor potential cation channel subfamily M member 8; experiment: Inhibition of human TRPM8 expressed in HEK293T cells assessed as blocked of menthol-activated current by whole cell patch clamp electrophysiology relative to control; type: cell-based; how it was run: as §2
Target sequence in this assay (Q7Z2W7 whole entry, the tested form may be a part): as the sequence (Q7Z2W7 whole entry, looked up, the tested form may be a part) above

Row | SMILES | IC50 [1] [nM] | inhibition [3] [%] | inhibition [4] | further results
1 | O=C(/C=C/c1ccc(-c2cccc(F)c2)cc1)Nc1ccccc1C(=O)O | 830 | > 45 |  | Activity (SH-SY5Y [2]): < 23.7%
2 | CCOC(=O)Cn1nc(-c2ccc(C(F)(F)F)cc2)c2c1CCCCC2 | 13 |  |  | 
3 | O=C(/C=C/c1ccc(N2CCCCC2)cc1)Nc1ccccc1C(=O)O |  | < 45 | inactive | 
4 | CCCCCc1ccc(/C=C/C(=O)Nc2ccc(C)cc2C(=O)O)cc1 | 987 | > 45 |  | Activity (SH-SY5Y [2]): < 10%; inhibition [5]: 85.6%; inhibition (Phospholipase A2 [6]): inactive; Activity (SH-SY5Y [7]): Active
5 | CC(C)(C)c1ccc(/C=C/C(=O)Nc2ccccc2C(=O)O)cc1 |  | < 45 | inactive | 
6 | Cc1ccc(/C=C/C(=O)Nc2ccccc2C(=O)O)cc1 |  | < 45 | inactive | 
7 | CCCCCc1ccc(/C=C/C(=O)Nc2cc(C)ccc2C(=O)O)cc1 | 467 | > 45 |  | Activity (SH-SY5Y [2]): < 10%; inhibition [5]: 88.1%; inhibition (Phospholipase A2 [6]): inactive; Activity (SH-SY5Y [7]): Active; Activity (SH-SY5Y [8]): Non-Toxic
8 | CCCCCc1ccc(/C=C/C(=O)Nc2ccccc2C(=O)O)cc1 |  | > 45 |  | Activity (SH-SY5Y [2]): < 10%; inhibition [5]: 62.2%; inhibition [9]: 39.3%; inhibition (Phospholipase A2 [6]): 40.4%; IC50 (Phospholipase A2 [10]): 22000 nM; inhibition (Phospholipase A2 [11]): 23.4%
9 | O=C(/C=C/c1ccc(-c2cccc([N+](=O)[O-])c2)cc1)Nc1ccccc1C(=O)O | 398 | > 45 |  | Activity (SH-SY5Y [2]): < 10%; inhibition [5]: 14.6%; inhibition (Phospholipase A2 [6]): 24.6%; Activity (SH-SY5Y [7]): Active; Activity (SH-SY5Y [8]): Non-Toxic
10 | O=C(/C=C/c1ccc(-c2cccnc2)cc1)Nc1ccccc1C(=O)O |  | < 45 | inactive | 
11 | O=C(/C=C/c1ccc(Cl)cc1)Nc1ccccc1C(=O)O |  | < 45 | inactive | 
12 | CC1=NN(c2ccccc2)C(=O)C1 [EDARAVONE] |  |  |  | viability at 3 µM (SH-SY5Y [7]; read-out: Activity): 81.2%; Activity (SH-SY5Y [8]): Non-Toxic; Activity (Mus musculus [12]): 39%; Activity (Mus musculus [13]): 43.9%; Activity (Mus musculus [14]): 46.2%; Activity (Mus musculus [15]): 1.6; Activity (Mus musculus [16]): inactive; Activity (Mus musculus [17]): inactive
13 | O=C(/C=C/c1ccc(N2CCOCC2)cc1)Nc1ccccc1C(=O)O |  | < 45 | inactive | 
14 | Clc1ccc(COC(Cn2ccnc2)c2ccc(Cl)cc2Cl)cc1 (stereo not given) [ECONAZOLE] | 3000 |  |  | 
15 | O=C(/C=C/c1ccccc1)Nc1ccccc1C(=O)O |  | < 45 | inactive | 
16 | Clc1ccccc1C(c1ccccc1)(c1ccccc1)n1ccnc1 [CLOTRIMAZOLE] | 3000 |  |  | 
17 | O=C(/C=C/c1ccc(-c2ccccc2)cc1)Nc1ccc(Br)cc1C(=O)O | 410 | > 45 |  | Activity (SH-SY5Y [2]): < 10%; inhibition [5]: 93.3%; inhibition (Phospholipase A2 [6]): inactive; Activity (SH-SY5Y [7]): Active
18 | O=C(/C=C/c1ccc(-c2ccccc2)cc1)Nc1ccccc1C(=O)O | 2560 | > 45 |  | 
19 | CC(C)NC(=O)c1ccc(/C=C/C(=O)Nc2ccccc2C(=O)O)cc1 |  | < 45 | inactive | 
20 | COc1cccc(NC(=O)/C=C/c2ccc(Cl)cc2)c1 |  |  |  | IC50 [18]: > 10000 nM
21 | CC(C)c1ccc(/C=C/C(=O)Nc2ccccc2C(=O)O)cc1 |  | < 45 | inactive | 
22 | CCCc1ccc(/C=C/C(=O)Nc2ccccc2C(=O)O)cc1 |  | < 45 | inactive | 
